pEC50, pKi: −log10 of the molar value.
Biological target: T1, Cannabinoid receptor 2 (Homo sapiens, UniProt P34972)
Assay: Displacement of [3H]CP-55940 from human recombinant CB2 receptor expressed in HEK293 cells
Type: cell-based
Conditions: read-out: Ki

T1 sequence (P34972 whole entry): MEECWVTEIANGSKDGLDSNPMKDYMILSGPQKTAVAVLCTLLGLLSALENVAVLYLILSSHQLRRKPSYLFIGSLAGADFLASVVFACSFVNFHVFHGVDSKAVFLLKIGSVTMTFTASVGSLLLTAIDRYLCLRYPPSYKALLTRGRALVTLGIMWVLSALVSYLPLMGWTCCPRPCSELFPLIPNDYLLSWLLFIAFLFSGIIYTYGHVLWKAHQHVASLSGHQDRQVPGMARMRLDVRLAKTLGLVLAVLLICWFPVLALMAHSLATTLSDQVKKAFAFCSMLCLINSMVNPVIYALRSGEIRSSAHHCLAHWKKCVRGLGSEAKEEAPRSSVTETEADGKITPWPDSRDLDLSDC

Row | SMILES | pKi
1 | CC1(C(=O)c2cn(CC3CCOCC3)c3ccccc23)CC1(Cl)Cl (stereo not given) | 6.74
2 | CC1(C)C(C(=O)c2cn(CC3OCCO3)c3ccccc23)C1(C)C | 9.00
3 | CC1(C)C(C(=O)c2cn(CCN3C(=O)CCC3=O)c3ccccc23)C1(C)C | 6.77
4 | Cc1ncsc1CCn1cc(C(=O)C2C(C)(C)C2(C)C)c2ccccc21 | 7.74
5 | O=C(c1cn(CC2CCOCC2)c2ccccc12)C12CC3CC(CC(C3)O1)C2 | 8.23
6 | CC(=O)CCCCn1cc(C(=O)C2C(C)(C)C2(C)C)c2ccccc21 | 9.00
7 | O=C(c1cn(CC2CCOCC2)c2ccccc12)C1CCCC1 | 7.96
8 | O=C(c1cn(CC2CCOCC2)c2ccccc12)C12CC3CC(CC1C3)C2 | 8.68
9 | CC1(C)C(C(=O)c2cn(CCn3cccc3)c3ccccc23)C1(C)C | 8.74
10 | O=C(c1cn(CC2CCOCC2)c2ccccc12)[C@@H]1CC12CCCCC2 | 8.59
11 | O=C(c1cn(CCN2CCOCC2)c2ccccc12)C12CC3CC(CC1C3)C2 | 7.64
12 | CC1(C)C(C(=O)c2cn(CCc3cccnc3)c3ccccc23)C1(C)C | 7.70

Biological target: Cannabinoid receptor 1 (Homo sapiens, UniProt P21554)
Sequence (P21554 whole entry): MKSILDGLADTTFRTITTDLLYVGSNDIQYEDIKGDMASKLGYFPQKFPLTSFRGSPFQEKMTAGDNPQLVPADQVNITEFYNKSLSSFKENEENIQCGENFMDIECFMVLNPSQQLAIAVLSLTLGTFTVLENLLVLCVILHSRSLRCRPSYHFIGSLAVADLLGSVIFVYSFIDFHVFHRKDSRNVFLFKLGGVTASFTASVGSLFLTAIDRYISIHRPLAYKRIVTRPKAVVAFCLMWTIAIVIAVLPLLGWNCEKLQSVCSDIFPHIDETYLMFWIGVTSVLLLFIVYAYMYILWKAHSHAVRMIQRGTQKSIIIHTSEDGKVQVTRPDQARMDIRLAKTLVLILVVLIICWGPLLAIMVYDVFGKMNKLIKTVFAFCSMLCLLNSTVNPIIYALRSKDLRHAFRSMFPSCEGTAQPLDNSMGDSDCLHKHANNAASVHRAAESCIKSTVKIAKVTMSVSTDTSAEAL
Assay: Displacement of [3H]CP-55940 from human recombinant CB1 receptor expressed in CHO cells
Type: cell-based
Conditions: read-out: Ki

Row | SMILES | pKi
13 | CC1(C(=O)c2cn(CC3CCOCC3)c3ccccc23)CC1(Cl)Cl (stereo not given) | 5.47
14 | CC1(C)C(C(=O)c2cn(CC3OCCO3)c3ccccc23)C1(C)C | 6.55
15 | CC1(C)C(C(=O)c2cn(CCN3C(=O)CCC3=O)c3ccccc23)C1(C)C | < 5.00
16 | Cc1ncsc1CCn1cc(C(=O)C2C(C)(C)C2(C)C)c2ccccc21 | 5.70
17 | O=C(c1cn(CC2CCOCC2)c2ccccc12)C12CC3CC(CC(C3)O1)C2 | 6.27
18 | CC(=O)CCCCn1cc(C(=O)C2C(C)(C)C2(C)C)c2ccccc21 | 6.42
19 | O=C(c1cn(CC2CCOCC2)c2ccccc12)C1CCCC1 | 6.88
20 | O=C(c1cn(CC2CCOCC2)c2ccccc12)C12CC3CC(CC1C3)C2 | 7.14
21 | CC1(C)C(C(=O)c2cn(CCn3cccc3)c3ccccc23)C1(C)C | 6.51
22 | O=C(c1cn(CC2CCOCC2)c2ccccc12)[C@@H]1CC12CCCCC2 | 7.21
23 | O=C(c1cn(CCN2CCOCC2)c2ccccc12)C12CC3CC(CC1C3)C2 | < 5.00
24 | CC1(C)C(C(=O)c2cn(CCc3cccnc3)c3ccccc23)C1(C)C | < 5.00

Species on record: Homo sapiens
Assay: Selectivity ratio of Ki for human recombinant CB1 receptor to Ki for human recombinant CB2 receptor
Conditions: not given
Procedure, shortened: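 Membranes were from HEK cells stably expressing human CB2 and CHO cells stably expressing human CB1. Competition was run against 0.5 nM [3H]CP-55,940 in 50 mM Tris-HCl pH 7.4, 2.5 mM EDTA, 5 mM MgCl2, 0.05% fatty-acid-free BSA, for 90 min at 30 °C, then filtered. Nonspecific binding was set with 10 μM unlabeled CP-55,940. Ki came from one-site fits. Mean ± SEM, ≥3 experiments in duplicate.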

Row | SMILES | Ratio Ki
25 | CC1(C(=O)c2cn(CC3CCOCC3)c3ccccc23)CC1(Cl)Cl (stereo not given) | 19
26 | CC1(C)C(C(=O)c2cn(CC3OCCO3)c3ccccc23)C1(C)C | 280
27 | CC1(C)C(C(=O)c2cn(CCN3C(=O)CCC3=O)c3ccccc23)C1(C)C | > 59
28 | Cc1ncsc1CCn1cc(C(=O)C2C(C)(C)C2(C)C)c2ccccc21 | 111
29 | O=C(c1cn(CC2CCOCC2)c2ccccc12)C12CC3CC(CC(C3)O1)C2 | 91
30 | CC(=O)CCCCn1cc(C(=O)C2C(C)(C)C2(C)C)c2ccccc21 | 384
31 | O=C(c1cn(CC2CCOCC2)c2ccccc12)C1CCCC1 | 12
32 | O=C(c1cn(CC2CCOCC2)c2ccccc12)C12CC3CC(CC1C3)C2 | 35
33 | CC1(C)C(C(=O)c2cn(CCn3cccc3)c3ccccc23)C1(C)C | 172
34 | O=C(c1cn(CC2CCOCC2)c2ccccc12)[C@@H]1CC12CCCCC2 | 24
35 | O=C(c1cn(CCN2CCOCC2)c2ccccc12)C12CC3CC(CC1C3)C2 | > 435
36 | CC1(C)C(C(=O)c2cn(CCc3cccnc3)c3ccccc23)C1(C)C | > 500

Biological target: T1, Cannabinoid receptor 2
Assay: Agonist activity at human recombinant CB2 receptor expressed in HEK293 cells coexpressing Galphaq/o5 assessed as calcium mobilization by FLIPR assay
Type: functional, cell-based
Conditions: not given
Procedure, shortened: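 HEK cells stably coexpressing human CB2 and chimeric Gαq/o5 were seeded at 75 000 cells/well the day before and loaded with no-wash calcium dye. Mean ± SEM, ≥3 experiments in duplicate.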

Row | SMILES | pEC50
37 | CC1(C(=O)c2cn(CC3CCOCC3)c3ccccc23)CC1(Cl)Cl (stereo not given) | 6.11
38 | CC1(C)C(C(=O)c2cn(CC3OCCO3)c3ccccc23)C1(C)C | 8.15
39 | CC1(C)C(C(=O)c2cn(CCN3C(=O)CCC3=O)c3ccccc23)C1(C)C | 7.11
40 | Cc1ncsc1CCn1cc(C(=O)C2C(C)(C)C2(C)C)c2ccccc21 | 7.31
41 | O=C(c1cn(CC2CCOCC2)c2ccccc12)C12CC3CC(CC(C3)O1)C2 | 8.10
42 | CC(=O)CCCCn1cc(C(=O)C2C(C)(C)C2(C)C)c2ccccc21 | 8.22
43 | O=C(c1cn(CC2CCOCC2)c2ccccc12)C1CCCC1 | 7.70
44 | O=C(c1cn(CC2CCOCC2)c2ccccc12)C12CC3CC(CC1C3)C2 | 8.15
45 | CC1(C)C(C(=O)c2cn(CCn3cccc3)c3ccccc23)C1(C)C | 7.27
46 | O=C(c1cn(CC2CCOCC2)c2ccccc12)[C@@H]1CC12CCCCC2 | 7.85
47 | O=C(c1cn(CCN2CCOCC2)c2ccccc12)C12CC3CC(CC1C3)C2 | 7.17
48 | CC1(C)C(C(=O)c2cn(CCc3cccnc3)c3ccccc23)C1(C)C | 7.21

Biological target: T1, Cannabinoid receptor 2
Assay: Agonist activity at human recombinant CB2 receptor expressed in HEK293 cells coexpressing Galphaq/o5 assessed as calcium mobilization by FLIPR assay relative to CP-55940
Type: functional, cell-based
Conditions: not given
Procedure, shortened: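 HEK cells stably coexpressing human CB2 and chimeric Gαq/o5 were seeded at 75 000 cells/well the day before and loaded with no-wash calcium dye. […] Mean ± SEM, ≥3 experiments in duplicate.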

Row | SMILES | Activity
49 | CC1(C(=O)c2cn(CC3CCOCC3)c3ccccc23)CC1(Cl)Cl (stereo not given) | 32%
50 | CC1(C)C(C(=O)c2cn(CC3OCCO3)c3ccccc23)C1(C)C | 133%
51 | CC1(C)C(C(=O)c2cn(CCN3C(=O)CCC3=O)c3ccccc23)C1(C)C | 34%
52 | Cc1ncsc1CCn1cc(C(=O)C2C(C)(C)C2(C)C)c2ccccc21 | 49%
53 | O=C(c1cn(CC2CCOCC2)c2ccccc12)C12CC3CC(CC(C3)O1)C2 | 97%
54 | CC(=O)CCCCn1cc(C(=O)C2C(C)(C)C2(C)C)c2ccccc21 | 89%
55 | O=C(c1cn(CC2CCOCC2)c2ccccc12)C1CCCC1 | 64%
56 | O=C(c1cn(CC2CCOCC2)c2ccccc12)C12CC3CC(CC1C3)C2 | 93%
57 | CC1(C)C(C(=O)c2cn(CCn3cccc3)c3ccccc23)C1(C)C | 97%
58 | O=C(c1cn(CC2CCOCC2)c2ccccc12)[C@@H]1CC12CCCCC2 | 86%
59 | O=C(c1cn(CCN2CCOCC2)c2ccccc12)C12CC3CC(CC1C3)C2 | 66%
60 | CC1(C)C(C(=O)c2cn(CCc3cccnc3)c3ccccc23)C1(C)C | 78%

Source: ChEMBL document CHEMBL1156767, “Indol-3-ylcycloalkyl ketones: effects of N1 substituted indole side chain variations on CB(2) cannabinoid receptor activity” (J Med Chem, 2010)
